pIC50, pKi: −log10 of the molar value. Activity calls are given as the source filed them. No cut-off for these calls is given here.
Tests used:
HFF-1 [1] = test: Cytotoxicity against human HFF1 cells assessed as reduction in cell viability at 100 uM after 24 hrs by MTT assay relative to control; format: cell-based; conditions: hff-1, 24 h
HFF-1 [2] = test: Cytotoxicity against human HFF1 cells assessed as reduction in cell viability after 24 hrs by MTT assay; format: cell-based; conditions: HFF-1, 24 h
Summary of the method: (§1)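 MTT viability assay in Caco-2, MCF-7 and HFF-1 cells; top tested concentration 100 μM. IC50 given as mean ± SD of at least two experiments run in quadruplicate.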

Caco-2 [3] = test: Cytotoxicity against human Caco2 cells assessed as reduction in cell viability after 24 hrs by MTT assay; format: functional, cell-based; conditions: Caco-2, 24 h; summary of the method: as §1
[4] = target: Sigma non-opioid intracellular receptor 1 (Cavia porcellus, UniProt Q60492); test: Displacement of [3H]-(+)-pentazocine from sigma1 receptor in guinea pig brain membranes incubated for 1 hr by liquid scintillation counting method; format: cell membranes, Membrane
Summary of the method: (§2)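 Radioligand binding at σ1 and σ2 receptors, with [3H]DTG as the σ2 radioligand. Ki given as mean ± SD of at least two experiments run in triplicate.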

[5] = target: T1, Sigma intracellular receptor 2 (Homo sapiens, UniProt Q5BJF2); test: Displacement of [3H]-di-o-tolylguanidine from sigma2 receptor (unknown origin) incubated for 1 hr in presence of (+)SKF10047 by liquid scintillation counting method; summary of the method: as §2
MCF7 [6] = test: Cytotoxicity against human MCF7 cells assessed as reduction in cell viability after 24 hrs by MTT assay; format: functional, cell-based; conditions: MCF7, 24 h; summary of the method: as §1
MCF7 [7] = test: Cytotoxicity against human MCF7 cells assessed as reduction in cell viability at 100 uM after 24 hrs by MTT assay relative to control; format: functional
[8] = target: Sigma non-opioid intracellular receptor 1 (Cavia porcellus) (UniProt Q60492); test: Displacement of [3H]-(+)-pentazocine from sigma1 receptor in guinea pig brain membranes at 10 uM incubated for 1 hr by liquid scintillation counting method relative to control; format: cell membranes; conditions: Membrane
[9] = target: T1, Sigma intracellular receptor 2; test: Displacement of [3H]-di-o-tolylguanidine from sigma2 receptor (unknown origin) at 10 uM incubated for 1 hr in presence of (+)SKF10047 by liquid scintillation counting method relative to control
Caco-2 [10] = test: Cytotoxicity against human Caco2 cells assessed as reduction in cell viability at 100 uM after 24 hrs by MTT assay relative to control; format: functional
[11] = Drug metabolism in Tris-HCl buffer assessed as amount of nitrite released at 100 uM and 37 degree C after 30 mins in presence of nitrate reductase and NADPH by Griess reagent based spectrophotometric analysis; format: physicochemical; conditions: 0.5 h
Summary of the method: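 Test agents at 100 μM incubated in Tris-HCl buffer at 37 °C for 30 min; total nitrite measured with Griess reagent.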

MCF7 [12] = test: Cytotoxicity against human MCF7 cells assessed as restoration of cell viability loss at IC50 after 24 hrs in presence of PTZ by MTT assay; format: functional, cell-based
Summary of the method: (§3)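 MCF-7 cells given the test agent at its viability-reducing concentration together with 1 μM σ1 agonist (+)-pentazocine or 1 μM σ2 antagonist 1-phenethylpiperidine (AC927); viability read by MTT.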

MCF7 [13] = test: Cytotoxicity against human MCF7 cells assessed as restoration of cell viability loss at IC50 after 24 hrs in presence of AC927 by MTT assay; format: functional, cell-based; summary of the method: as §3

T1 sequence (Q5BJF2 whole entry): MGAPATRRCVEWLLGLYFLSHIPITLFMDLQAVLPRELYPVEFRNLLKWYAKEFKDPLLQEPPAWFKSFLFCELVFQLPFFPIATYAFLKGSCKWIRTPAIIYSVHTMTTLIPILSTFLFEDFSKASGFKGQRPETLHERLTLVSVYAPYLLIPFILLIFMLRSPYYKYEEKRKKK
Sequence of Sigma non-opioid intracellular receptor 1 (Cavia porcellus) (Q60492 whole entry): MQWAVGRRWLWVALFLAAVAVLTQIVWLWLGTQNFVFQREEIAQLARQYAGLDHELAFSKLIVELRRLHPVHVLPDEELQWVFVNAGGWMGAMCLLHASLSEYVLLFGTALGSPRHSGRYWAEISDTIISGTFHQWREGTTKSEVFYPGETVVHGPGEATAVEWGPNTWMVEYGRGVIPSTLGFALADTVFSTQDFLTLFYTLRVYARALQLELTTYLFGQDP
Sequence of Sigma non-opioid intracellular receptor 1 (Q60492 whole entry): as above

SMILES	pKi [4]	pKi [5]	pIC50 (MCF7 [6])	Activity (MCF7 [7])	other results
COc1cccc2c1C(=O)c1c(O)c3c(c(O)c1C2=O)C[C@@](O)(C(=O)CO)C[C@@H]3O[C@H]1C[C@H](N)[C@H](O)[C@H](C)O1 [DOXORUBICIN]	–	–	–	–	Activity (HFF-1 [1]): < 50%; pIC50 (HFF-1 [2]): < 4.00; pIC50 (Caco-2 [3]): 4.68
Cc1ccc(C(=O)O)cc1 [4-METHYLBENZOIC ACID]	< 5.00	< 5.00	< 4.00	<50%	inhibition [8]: < 50%; inhibition [9]: < 50%
O=C(O)c1ccc(CO)cc1	< 5.00	< 5.00	< 4.00	<50%	inhibition [8]: < 50%; inhibition [9]: < 50%
O=C(Cc1ccc(CO[N+](=O)[O-])cc1)NC1CCN(Cc2ccccc2)CC1	6.77	5.60	–	–	–
O=C(NC1CCN(Cc2ccccc2)CC1)c1ccc(CO[N+](=O)[O-])cc1	7.66	6.57	< 4.00	<50%	Activity (HFF-1 [1]): < 50%; pIC50 (HFF-1 [2]): < 4.00; Activity (Caco-2 [10]): <50%; pIC50 (Caco-2 [3]): < 4.00; Drug metabolism [11]: 6.3 µM
O=C(Cc1cccc(CO[N+](=O)[O-])c1)NC1CCN(Cc2ccccc2)CC1	7.72	6.49	< 4.00	<50%	Activity (HFF-1 [1]): < 50%; pIC50 (HFF-1 [2]): < 4.00; Activity (Caco-2 [10]): <50%; pIC50 (Caco-2 [3]): < 4.00; Drug metabolism [11]: 1.3 µM
O=C(NCCN1CCC(Cc2ccccc2)CC1)c1cccc(CO[N+](=O)[O-])c1	7.31	6.48	4.44	–	Activity (HFF-1 [1]): < 50%; pIC50 (HFF-1 [2]): < 4.00; pIC50 (Caco-2 [3]): 4.23; Drug metabolism [11]: 13 µM
O=C(O)c1ccc(CO[N+](=O)[O-])cc1	< 5.00	< 5.00	< 4.00	<50%	inhibition [8]: < 50%; inhibition [9]: < 50%
O=C(NCCCCN1CCC(Cc2ccccc2)CC1)c1ccc(CO)cc1	6.15	5.59	< 4.00	<50%	–
O=C(NCCCN1CCC(Cc2ccccc2)CC1)c1ccc(CO[N+](=O)[O-])cc1	6.84	6.64	–	–	–
O=C(NCCN1CCC(Cc2ccccc2)CC1)c1ccc(CO[N+](=O)[O-])cc1	7.05	5.57	–	–	–

Continued, in another order:

pKi [4]	pKi [5]	SMILES	pIC50 (MCF7 [6])	Activity (MCF7 [7])	other results
6.83	7.12	O=C(NCCCCN1CCC(Cc2ccccc2)CC1)c1cccc(CO[N+](=O)[O-])c1	–	–	–
7.21	6.90	Cc1ccc(C(=O)NCCCCN2CCC(Cc3ccccc3)CC2)cc1	4.06	<50%	–
7.30	6.85	O=C(NCCCCCN1CCC(Cc2ccccc2)CC1)c1cccc(CO[N+](=O)[O-])c1	–	–	–
–	7.74	C[C@@H]1CCO[C@H]2Cn3cc(C(=O)NCc4ccc(F)cc4F)c(=O)c(O)c3C(=O)N12 [DOLUTEGRAVIR]	–	–	–
6.60	7.05	O=C(NCCCCN1CCC(Cc2ccccc2)CC1)c1ccc(CO[N+](=O)[O-])cc1	4.59	–	Activity (HFF-1 [1]): < 50%; pIC50 (HFF-1 [2]): < 4.00; Activity (MCF7 [12]): inactive; Activity (MCF7 [13]): inactive; pIC50 (Caco-2 [3]): 4.55; Drug metabolism [11]: 13 µM
7.03	7.15	O=C(NCCCCCN1CCC(Cc2ccccc2)CC1)c1ccc(CO[N+](=O)[O-])cc1	–	–	–
7.62	7.72	O=C(NC1CCN(Cc2ccccc2)CC1)c1cccc(CO[N+](=O)[O-])c1	–	–	–
7.19	7.03	O=C(NCCCN1CCC(Cc2ccccc2)CC1)c1cccc(CO[N+](=O)[O-])c1	–	–	–

From ChEMBL document CHEMBL4613307, “Sigma Receptor Ligands Carrying a Nitric Oxide Donor Nitrate Moiety: Synthesis, In Silico, and Biological Evaluation” (ACS Med Chem Lett, 2020)
